Cl transport mod – KCC2 (human) Cl- transport modulation; Q9H2X9; KCC2 cells, thallium flux FluoZin-2 fluorescence; B-score of Tl+ flux slope (higher = more flux/activation; lower = inhibition) at 10 µM; 190,000 tested, 2.2% active;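 active = thallium flux slope and its plate-corrected score both differing from the plate sample mean at a set confidence after two filtering rounds, in either direction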;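 also: slope of fluorescence scaled to starting intensity during 10 to 20 s after thallium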
KCNQ1 act – potentiates or activates the human KCNQ1 potassium channel | P51787 | 310,000 tested, 0.35% active | B-score at 10 µM | AID 2648 | CHO-K1 KCNQ1, thallium flux FluxOR fluorescence; active compounds read high;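 active = fluorescence ratio B-score, a plate-corrected score, at least three library SD, with initial intensity B-score within 5 SD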
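Doses: Single concentration per compound, DMSO matched to controls | Test system: KCNQ1-transfected CHO-K1 cells | Timing: 90 min dye loading and 20 min compound exposure, both at room temperature | Measured by: Kinetic FluxOR thallium fluorescence, 10-s 1-Hz baseline, 110-s post-stimulus read | Medium: Assay buffer with matched DMSO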
KCNK3 block – human KCNK3 channel inhibition, primary screen | O14649 | CHO-KCNK3 thallium flux, FluxOR fluorescence; active compounds read low | B-score at 10 µM | 340,000 tested, 0.84% active | AID 602410;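 active = B-score under library mean minus 4 SD, starting fluorescence ratio at most library mean plus 5 SD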;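 also: more negative B-score means stronger inhibition of thallium flux through KCNK3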
Target sequence (O14649 whole entry, looked up): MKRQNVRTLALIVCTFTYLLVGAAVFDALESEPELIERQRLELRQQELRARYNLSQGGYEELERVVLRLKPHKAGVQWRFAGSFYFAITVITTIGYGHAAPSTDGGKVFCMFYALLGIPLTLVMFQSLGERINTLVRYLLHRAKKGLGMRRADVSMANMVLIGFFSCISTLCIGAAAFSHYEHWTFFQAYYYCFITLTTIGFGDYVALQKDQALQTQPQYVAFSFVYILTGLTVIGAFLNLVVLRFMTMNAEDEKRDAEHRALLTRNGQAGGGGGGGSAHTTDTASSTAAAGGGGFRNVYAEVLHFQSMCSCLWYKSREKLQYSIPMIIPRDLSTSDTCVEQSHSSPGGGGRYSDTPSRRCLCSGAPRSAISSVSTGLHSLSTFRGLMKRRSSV
hERG protect – compounds protecting human hERG from proarrhythmic drug block; AID 1511; activation (rescue from dofetilide block), less the hit threshold, % at 10 µM; Q12809; CHO-hERG, FluxOR thallium flux, dofetilide IC70 present; 310,000 tested, 0.51% active;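 active = activation above the mean of controls blocked by dofetilide plus 5 SD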;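 also: thallium influx through hERG after potassium depolarization seen as dye fluorescence rise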
KCNQ1 block – inhibitors of human KCNQ1 potassium channel | CHO-K1 KCNQ1, FluxOR thallium flux fluorescence; active compounds read high | B-score at 10 µM | AID 2642 | 310,000 tested, 1.3% active | P51787;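 active = compounds whose thallium flux B-score, printed positive for inhibition, exceeds three library SD while starting fluorescence stays within three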;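 also: channel opened by potassium depolarization with thallium stimulus after 20 min compound exposure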
KCNK9 inh – blocks the human KCNK9 two-pore domain potassium channel; Q9NPC2; HEK293 KCNK9, FluxOR thallium flux fluorescence; active compounds read low; B-score at 10 µM; 310,000 tested, 1.2% active; AID 488922;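 active = ratio B-score over 3 SD below the library mean, with starting fluorescence within 5 SD of its mean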;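 also: negative B-score means less thallium flux so channel inhibition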
Target sequence (Q9NPC2 whole entry, looked up, the tested form may be a part): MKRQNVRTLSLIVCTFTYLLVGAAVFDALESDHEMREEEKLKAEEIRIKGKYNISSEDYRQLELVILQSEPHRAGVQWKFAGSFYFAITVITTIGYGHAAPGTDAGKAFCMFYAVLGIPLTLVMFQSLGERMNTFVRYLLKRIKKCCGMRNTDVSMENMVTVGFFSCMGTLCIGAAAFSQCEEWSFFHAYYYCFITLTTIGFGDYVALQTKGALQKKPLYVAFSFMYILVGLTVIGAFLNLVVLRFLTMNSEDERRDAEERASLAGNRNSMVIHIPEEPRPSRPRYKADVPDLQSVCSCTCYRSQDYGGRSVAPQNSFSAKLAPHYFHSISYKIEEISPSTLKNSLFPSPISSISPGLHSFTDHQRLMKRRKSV
Of the large screens only hits and unclear results are named; the others gave an inactive call. Most compounds without a hit are left out; they make up all but 4.1% or so of the library.

NC(=S)N/N=C1/CCSc2ccc3ccccc3c21	Cl transport mod 4.4
O=C1C=CC(=O)c2c(O)c(N3CCN(CCOCCO)CC3)c(Br)c(O)c21	KCNK3 block -11.2 (no result: Cl transport mod, KCNQ1 act, hERG protect, KCNQ1 block, KCNK9 inh)
CCC(C)c1ccc(NC(=O)N2CCN(C(=O)C3CCCO3)CC2)cc1 (stereo not given)	none (no result: Cl transport mod)
CCOc1ccccc1N(CC(=O)OC)S(C)(=O)=O	hERG protect 4.6
O=C(COC(=O)c1cc([N+](=O)[O-])ccc1NCCO)Nc1cccnc1Cl	none (no result: Cl transport mod, KCNQ1 act, hERG protect, KCNQ1 block, KCNK9 inh)
COC(=O)c1ccc(C(NC(=O)OCc2ccccc2)/C(C)=C/[C@@H](C)C(=O)NCc2ccc(-c3ccccc3)cc2)cc1 (stereo not given in full)	none
C/C(=N\NC(=S)NCc1ccccc1)c1ccc(Br)cc1	none
CC(=O)Nc1ccc(NC(=O)C(C)Sc2n[nH]c(=O)n2Cc2ccccc2)cc1 (stereo not given)	none (no result: Cl transport mod)
COc1ccc(C(=O)N2CCC(c3ccccc3)CC2)c(OC)c1OC	hERG protect 5.9
COC(=O)c1sccc1NC(=O)c1cc(-c2ccc(C)cc2C)nc2ccccc12	KCNQ1 block 8
CC(=O)c1ccccc1NC(=O)COC(=O)c1cc2ccccc2[nH]1	none (no result: Cl transport mod, KCNQ1 act, hERG protect, KCNQ1 block, KCNK9 inh)
CCCn1nc(NS(=O)(=O)c2cccc3nonc23)c2cc3cccc(C)c3nc21	KCNQ1 block 8 (no result: Cl transport mod)
Clc1ccc(Cc2ccccc2)nn1	hERG protect 5.3
COc1ccc(Br)c(/C=N/NC(=O)COc2ccc(-c3ccccc3)cc2)c1	KCNK3 block -9.24
Cc1c(C#N)c(O)[nH]c(=O)c1N=Nc1ccc(Br)cc1C(=O)O	hERG protect 4.6 (no result: Cl transport mod)
CC(C)(C)CNC(=O)c1cccc2c1C(=O)c1ccc(-c3cc4ccccc4o3)cc1S2(=O)=O	none (no result: Cl transport mod, KCNQ1 act, hERG protect, KCNQ1 block, KCNK9 inh)
CCn1c(=O)n(CCOC)c(=O)c2c3c(sc21)CCCC3	none
COc1c(CC=C(C)C)cc(C2CC(=O)c3c(O)cc(O)cc3O2)cc1CC=C(C)C (stereo not given)	KCNQ1 block 8
COc1ccc(-c2[nH]c3ccccc3c2SCCNC(=O)c2cc3ccccc3oc2=O)cc1	KCNQ1 block 8
COc1ccc(-c2cc(C)no2)cc1S(=O)(=O)N(C)Cc1ccco1	none (no result: Cl transport mod)
Cc1cccc(NC(=O)C(=O)NNC(=O)c2ccc(C(C)(C)C)cc2)c1	KCNQ1 act 73, hERG protect 37.4 (no result: Cl transport mod)
CN(C)S(=O)(=O)c1cccc(NC(=O)COC(=O)/C=C/c2ccc([N+](=O)[O-])cc2)c1	hERG protect 8.1
S=C(Nc1ccc(Br)cc1)NC1CCCC1	none
COc1cccc(NC(=O)c2oc3ccccc3c2NC(=O)c2ccc3c(c2)OCO3)c1	KCNK9 inh -7.9 (no result: Cl transport mod)
CCN1CCN(C(=O)c2nn(C)c3c2CS(=O)(=O)c2ccccc2-3)CC1	none (no result: Cl transport mod)
C/C(=N\NC(=S)Nc1cccc(C)c1)c1cccc(N)c1	Cl transport mod 9.2
Cc1ccccc1NS(=O)(=O)c1cc(C(=O)NCCSC2CCCCC2)ccc1C	KCNK9 inh -8 (no result: Cl transport mod)
Cc1cc(C)n(CCC(=O)N/N=C/c2ccc(Br)c([N+](=O)[O-])c2)n1	KCNQ1 block 6
COc1ccc(OC)c(NC(=O)C(=O)NNC(=O)COc2ccc(Br)cc2C)c1	Cl transport mod 91, KCNQ1 act 66, hERG protect 103.9
COC(=O)c1ccc(C(C(=O)NC2CCCCC2)N(C(=O)Cc2cccs2)C2CC2)cc1 (stereo not given)	KCNQ1 block 6
c1ccc(CN2CCCC3(CCCN(Cc4nc(CC5CC5)no4)C3)C2)cc1 (stereo not given)	none (no result: Cl transport mod)
COc1cc(OC)cc(C(=O)N[C@H](C(=O)NC2CCCc3ccccc32)C(C)C)c1 (stereo not given in full)	none (no result: Cl transport mod, KCNQ1 act, hERG protect, KCNQ1 block, KCNK9 inh)
CCOc1ccc(C(=O)NCC(C)C)cc1	none
O=C(COC(=O)CCNS(=O)(=O)c1cccs1)Nc1ccccc1	none (no result: Cl transport mod, KCNQ1 act, hERG protect, KCNQ1 block, KCNK9 inh)
COc1ccc(S(=O)(=O)NCC(=O)N(CC(=O)NCC2CCCO2)Cc2ccccc2)cc1 (stereo not given)	none (no result: Cl transport mod)
Cc1cccc(OC(=O)NCCOC(=O)N(O)c2ccc(Cl)cc2)c1	KCNQ1 block 6
CN(c1ccc(C(=O)NCCSCc2ccc(Cl)cc2)cc1)S(=O)(=O)c1ccccc1	KCNQ1 block 6
COc1ccccc1CN(C)C(=O)CN1CCN(C(=O)c2cccs2)CC1	none (no result: Cl transport mod, KCNQ1 act, hERG protect, KCNQ1 block, KCNK9 inh)
CCCn1c(=O)c(C(=O)NCc2ccc3c(c2)OCO3)c(O)c2ccccc21	KCNQ1 block 8 (no result: Cl transport mod)
CCOc1cc(/C=C2\N=C(SCC)SC2=O)cc([N+](=O)[O-])c1OC(C)=O	KCNQ1 block 8 (no result: Cl transport mod)
COCCCN(C(=S)Nc1cc(Cl)cc(Cl)c1)C(C)c1ccncc1 (stereo not given)	none
FC(F)(F)c1ccc(Cl)c(N/N=C/c2ccc(N3CCOCC3)s2)c1	KCNK9 inh -6.94
CC1Oc2ccccc2N(CC(=O)N2CCCCCC2)C1=O (stereo not given)	KCNQ1 act 22 (no result: Cl transport mod)
CCOC(=O)c1ccc(NC(=O)NCCc2cnc[nH]2)cc1	none (no result: Cl transport mod)
c1ccc(Sc2ncnc3ccccc23)cc1	none
COc1cccc(C(=O)N2CCN(C(=O)c3ccc(-c4ccccc4)cc3)CC2)c1OC	none
CCN(CC)c1nc(OCCNC(=O)Nc2ccccc2)nc(N(CC)CC)n1	KCNQ1 block 10, KCNK9 inh -7.9
Cc1cccc(NC(=S)N/N=C/C(C)c2ccccc2)c1C (stereo not given)	hERG protect 4.8
Cn1c(Sc2ccccc2Cl)c(C=O)c2ccccc21	KCNQ1 block 11 (no result: Cl transport mod)
Cc1ccc(-c2csc(=S)[nH]2)cc1	Cl transport mod 100, KCNQ1 act 94, hERG protect 97
CCCSc1ncnc2sc(C)c(C)c12	none
CC(C)(C)C1CCC(CN2CCC(CN3C(=O)C(=O)NC[C@@H]3Cc3ccccc3)CC2)CC1 (stereo not given in full)	none (no result: Cl transport mod, KCNQ1 act, hERG protect, KCNQ1 block, KCNK9 inh)
COc1ccc(N(C)S(=O)(=O)c2cccc(C(=O)NC3CCCC(C)C3C)c2)cc1 (stereo not given)	none (no result: Cl transport mod)
COC(=O)/C=C/S(=O)(=O)c1ccc(NC(C)=O)cc1	KCNQ1 block 6 (no result: Cl transport mod)
C#CCNC(=O)C1=C[C@H](c2csc3ccccc23)[C@@H](CCCO)[C@H](OCC)O1	none
Cc1cc(C)cc(C(=O)OCC(=O)N2CCCCCC2)c1	none (no result: Cl transport mod, KCNQ1 act, hERG protect, KCNQ1 block, KCNK9 inh)
COc1ccc(NC(=O)c2cc(S(=O)(=O)N3CCCCC3)ccc2OC)cc1	none (no result: Cl transport mod)
CC(C)(C)NC(=O)C(c1ccc(F)cc1)N(C(=O)CCC(=O)Nc1ccccn1)C1CCCC1 (stereo not given)	none (no result: Cl transport mod)
COc1ccc(NC(=O)CC2CCCC2)cc1S(=O)(=O)N1CCCCC1	none
Cc1cc(C)c2nc(SC(C)C(=O)NCC(=O)Nc3ccc(F)c(F)c3F)cc(C)c2c1 (stereo not given)	Cl transport mod 12
Cc1ccsc1C1C(C#N)=C(N)N(N(C)C)C2=C1C(=O)CCC2 (stereo not given)	hERG protect 7.9
COc1ccc(/C=C2\CC/C(=C\c3ccc(OC)c(OC)c3)C2=O)cc1OC	none
